In ChEMBL document CHEMBL2412964, “Discovery of novel tetrahydro-pyrazolo [4,3-c] pyridines for the treatment of neuropathic pain: synthesis and neuropharmacology” (Eur J Med Chem, 2013):

What was measured:
Mus musculus [1] = assay: Antinociceptive activity in Swiss albino mouse assessed as inhibition of formalin-induced flinching at 5 mg/kg administered 30 mins prior to test measured for 10 to 30 mins relative to control; type: functional
Mus musculus [2] = assay: Antinociceptive activity in Swiss albino mouse assessed as inhibition of formalin-induced flinching at 5 mg/kg administered 30 mins prior to test measured up to 5 mins relative to control; type: functional
Mus musculus [3] = assay: Antinociceptive activity in Swiss albino mouse assessed as inhibition of acetic acid-induced writhing at 5 mg/kg administered 30 mins prior to acetic acid-challenge measured for 30 mins relative to control; type: functional
Mus musculus [4] = assay: Neurotoxicity in Swiss albino mouse assessed as minimal motor impairment at 300 mg/kg after 4 hrs by rotarod test; type: toxicity, organism-based; design: dose 300 mg/kg; details: in vivo
Procedure, shortened: (§1)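 Swiss albino mice of either sex, 20-25 g, dosed at 30, 100 and 300 mg/kg, three per group. Minimal motor impairment scored by rotarod at 0.5 and 4.0 h after dosing. Reported value is the lowest dose giving impairment in half or more of the mice.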

Mus musculus [5] = assay: Neurotoxicity in Swiss albino mouse assessed as minimal motor impairment at 300 mg/kg after 0.5 hrs by rotarod test; type: toxicity, organism-based; design: dose 300 mg/kg; details: in vivo; procedure, shortened: as §1
Rattus norvegicus [6] = assay: Antinociceptive activity in Wistar rat partial sciatic nerve ligation model assessed as reversal of mechanical allodynia at 100 mg/kg, ip after 120 mins (reference value: 2.9 +/- 0.3%); type: functional; details: route intraperitoneal
Rattus norvegicus [7] = assay: Antinociceptive activity in Wistar rat partial sciatic nerve ligation model assessed as reversal of mechanical allodynia at 100 mg/kg, ip after 60 mins (reference value: 2.8 +/- 0.3%); type: functional; details: route intraperitoneal
Rattus norvegicus [8] = assay: Antinociceptive activity in Wistar rat partial sciatic nerve ligation model assessed as reversal of mechanical allodynia at 100 mg/kg, ip after 30 mins (reference value: 2.9 +/- 0.3%); type: functional; details: route intraperitoneal
Rattus norvegicus [9] = assay: Antinociceptive activity in Wistar rat chronic constriction injury model assessed as reversal of mechanical allodynia at 100 mg/kg, ip after 120 mins (reference value: 5.3 +/- 0.5%); type: functional; details: route intraperitoneal
Rattus norvegicus [10] = assay: Antinociceptive activity in Wistar rat chronic constriction injury model assessed as reversal of mechanical allodynia at 100 mg/kg, ip after 60 mins (reference value: 4.9 +/- 1.0%); type: functional; details: route intraperitoneal
Rattus norvegicus [11] = assay: Antinociceptive activity in Wistar rat chronic constriction injury model assessed as reversal of mechanical allodynia at 100 mg/kg, ip after 30 mins (reference value: 4.7 +/- 2.1%); type: functional; details: route intraperitoneal
Rattus norvegicus [12] = assay: Antinociceptive activity in Wistar rat partial sciatic nerve ligation model assessed as reversal of cold allodynia at 100 mg/kg, ip after 120 mins (reference value: 1.5 +/- 0.5%); type: functional; details: route intraperitoneal
Rattus norvegicus [13] = assay: Antinociceptive activity in Wistar rat partial sciatic nerve ligation model assessed as reversal of cold allodynia at 100 mg/kg, ip after 60 mins (reference value: 2.5 +/- 0.3%); type: functional; details: route intraperitoneal
Rattus norvegicus [14] = assay: Antinociceptive activity in Wistar rat partial sciatic nerve ligation model assessed as reversal of cold allodynia at 100 mg/kg, ip after 30 mins (reference value: 4.1 +/- 1.0%); type: functional; details: route intraperitoneal
Rattus norvegicus [15] = assay: Antinociceptive activity in Wistar rat chronic constriction injury model assessed as reversal of cold allodynia at 100 mg/kg, ip after 120 mins (reference value: 5.4 +/- 1.9%); type: functional; details: route intraperitoneal
Rattus norvegicus [16] = assay: Antinociceptive activity in Wistar rat chronic constriction injury model assessed as reversal of cold allodynia at 100 mg/kg, ip after 60 mins (reference value: 6.3 +/- 1.9%); type: functional; details: route intraperitoneal
Rattus norvegicus [17] = assay: Antinociceptive activity in Wistar rat chronic constriction injury model assessed as reversal of cold allodynia at 100 mg/kg, ip after 30 mins (reference value: 0.6 +/- 2.7%); type: functional; details: route intraperitoneal
Rattus norvegicus [18] = assay: Antinociceptive activity in Wistar rat partial sciatic nerve ligation model assessed as reversal of tactile allodynia at 100 mg/kg, ip after 120 mins relative to control; type: functional; details: route intraperitoneal
Rattus norvegicus [19] = assay: Antinociceptive activity in Wistar rat partial sciatic nerve ligation model assessed as reversal of tactile allodynia at 100 mg/kg, ip after 60 mins (reference value: 12.5 +/- 1.2%); type: functional; details: route intraperitoneal
Rattus norvegicus [20] = assay: Antinociceptive activity in Wistar rat partial sciatic nerve ligation model assessed as reversal of tactile allodynia at 100 mg/kg, ip after 30 mins (reference value: 7.7 +/- 0.7%); type: functional; details: route intraperitoneal
Rattus norvegicus [21] = assay: Antinociceptive activity in Wistar rat chronic constriction injury model assessed as reversal of tactile allodynia at 100 mg/kg, ip after 120 mins (reference value: 4.1 +/- 2.1%); type: functional; details: route intraperitoneal
Rattus norvegicus [22] = assay: Antinociceptive activity in Wistar rat chronic constriction injury model assessed as reversal of tactile allodynia at 100 mg/kg, ip after 60 mins (reference value: 1.3 +/- 0.3%); type: functional; details: route intraperitoneal
Rattus norvegicus [23] = assay: Antinociceptive activity in Wistar rat chronic constriction injury model assessed as reversal of tactile allodynia at 100 mg/kg, ip after 30 mins (reference value: 3.4 +/- 0.8%); type: functional; details: route intraperitoneal
Rattus norvegicus [24] = assay: Antinociceptive activity in Wistar rat partial sciatic nerve ligation model assessed as reversal of spontaneous pain response at 100 mg/kg, ip after 120 mins (reference value: 1.2 +/- 0.1%); type: functional; details: route intraperitoneal
Rattus norvegicus [25] = assay: Antinociceptive activity in Wistar rat partial sciatic nerve ligation model assessed as reversal of spontaneous pain response at 100 mg/kg, ip after 60 mins (reference value: 2.9 +/- 0.3%); type: functional; details: route intraperitoneal
Rattus norvegicus [26] = assay: Antinociceptive activity in Wistar rat partial sciatic nerve ligation model assessed as reversal of spontaneous pain response at 100 mg/kg, ip after 30 mins (reference value: 3.2 +/- 0.3%); type: functional; details: route intraperitoneal
Rattus norvegicus [27] = assay: Antinociceptive activity in Wistar rat chronic constriction injury model assessed as reversal of spontaneous pain response at 100 mg/kg, ip after 120 mins (reference value: 4.5 +/- 0.2%); type: functional; details: route intraperitoneal
Rattus norvegicus [28] = assay: Antinociceptive activity in Wistar rat chronic constriction injury model assessed as reversal of spontaneous pain response at 100 mg/kg, ip after 60 mins (reference value: 4.6 +/- 0.6%); type: functional; details: route intraperitoneal
Rattus norvegicus [29] = assay: Antinociceptive activity in Wistar rat chronic constriction injury model assessed as reversal of spontaneous pain response at 100 mg/kg, ip after 30 mins (reference value: 8.9 +/- 4.6%); type: functional; details: route intraperitoneal
Mus musculus [30] = assay: Antinociceptive activity in Swiss albino mouse assessed as inhibition of formalin-induced flinching at 100 mg/kg administered 30 mins prior to test measured for 10 to 30 mins relative to control; type: functional
Mus musculus [31] = assay: Antinociceptive activity in Swiss albino mouse assessed as inhibition of formalin-induced flinching at 100 mg/kg administered 30 mins prior to test measured up to 5 mins relative to control; type: functional
Mus musculus [32] = assay: Antinociceptive activity in Swiss albino mouse assessed as inhibition of acetic acid-induced writhing at 100 mg/kg administered 30 mins prior to acetic acid-challenge measured for 30 mins relative to control; type: functional
Procedure, shortened: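 Swiss albino mice (20–25 g, either sex); writhing induced by i.p. 0.1 mL of 2.0% v/v acetic acid given half an hour after test compound dosing.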

Mus musculus [33] = species: Mus musculus; assay: Neurotoxicity in Swiss albino mouse assessed as minimal motor impairment after 4 hrs by rotarod test; type: toxicity, organism-based; details: in vivo
Procedure, shortened: (§2)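 Mice, either sex, 20-25 g, dosed at 30, 100 and 300 mg/kg. Minimal motor impairment was scored on the rotarod at 0.5 and 4.0 h. Value reported is the minimum dose showing the effect in half or more of three mice per group.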

Mus musculus [34] = species: Mus musculus; assay: Neurotoxicity in Swiss albino mouse assessed as minimal motor impairment after 0.5 hrs by rotarod test; type: toxicity, organism-based; details: in vivo; procedure, shortened: as §2

Compound: COc1ccc2c(c1)c(CC(=O)O)c(C)n2C(=O)c1ccc(Cl)cc1 [INDOMETHACIN]
- inhibition in vivo at 5 mg/kg (Mus musculus [1]): 72.1%
- inhibition in vivo at 5 mg/kg (Mus musculus [2]): 4.7%
- inhibition in vivo at 5 mg/kg (Mus musculus [3]): 96.1%
- Activity (Mus musculus [4]): Non-toxic
- Activity (Mus musculus [5]): Non-toxic

Compound: CCN1CCc2c(c(C(C)(C)C)nn2C(=O)Nc2ccc(F)cc2F)C1
- Activity (Rattus norvegicus [6]): 43.9%
- Activity (Rattus norvegicus [7]): 60.2%
- Activity (Rattus norvegicus [8]): 60%
- Activity (Rattus norvegicus [9]): 11.2%
- Activity (Rattus norvegicus [10]): 72.9%
- Activity (Rattus norvegicus [11]): 70.8%
- Activity (Rattus norvegicus [12]): 40%
- Activity (Rattus norvegicus [13]): 64.4%
- Activity (Rattus norvegicus [14]): 64.3%
- Activity (Rattus norvegicus [15]): 40%
- Activity (Rattus norvegicus [16]): 64.4%
- Activity (Rattus norvegicus [17]): 64.3%
- Activity (Rattus norvegicus [18]): 38.3%
- Activity (Rattus norvegicus [19]): 51.7%
- Activity (Rattus norvegicus [20]): 66.7%
- Activity (Rattus norvegicus [21]): 51.7%
- Activity (Rattus norvegicus [22]): 58.3%
- Activity (Rattus norvegicus [23]): 61.2%
- Activity (Rattus norvegicus [24]): 56.9%
- Activity (Rattus norvegicus [25]): 65%
- Activity (Rattus norvegicus [26]): 89.3%
- Activity (Rattus norvegicus [27]): 91.6%
- Activity (Rattus norvegicus [28]): 85.9%
- Activity (Rattus norvegicus [29]): 81.6%
- inhibition in vivo at 100 mg/kg (Mus musculus [30]): 73.4%
- inhibition in vivo at 100 mg/kg (Mus musculus [31]): 4.4%
- inhibition in vivo at 100 mg/kg (Mus musculus [32]): 71.9%
- MLD (Mus musculus [33]): 100 mg/kg
- MLD (Mus musculus [34]): 100 mg/kg
